Experimental data from ChEMBL document CHEMBL5653631, “A Potent and Selective ULK1 Inhibitor Suppresses Autophagy and Sensitizes Cancer Cells to Nutrient Stress” (iScience, 2018).

How the values were obtained:
[1] = target: MAP kinase-interacting serine/threonine-protein kinase 2 (Homo sapiens, UniProt Q9HBH9); test: Inhibition of human recombinant MNK2
[2] = target: T1, Serine/threonine-protein kinase Nek11 (Homo sapiens) (UniProt Q8NG66); test: Inhibition of human recombinant NEK11 at 40 nM in presence of ATP by radiometric assay relative to control
T1 sequence (whole entry): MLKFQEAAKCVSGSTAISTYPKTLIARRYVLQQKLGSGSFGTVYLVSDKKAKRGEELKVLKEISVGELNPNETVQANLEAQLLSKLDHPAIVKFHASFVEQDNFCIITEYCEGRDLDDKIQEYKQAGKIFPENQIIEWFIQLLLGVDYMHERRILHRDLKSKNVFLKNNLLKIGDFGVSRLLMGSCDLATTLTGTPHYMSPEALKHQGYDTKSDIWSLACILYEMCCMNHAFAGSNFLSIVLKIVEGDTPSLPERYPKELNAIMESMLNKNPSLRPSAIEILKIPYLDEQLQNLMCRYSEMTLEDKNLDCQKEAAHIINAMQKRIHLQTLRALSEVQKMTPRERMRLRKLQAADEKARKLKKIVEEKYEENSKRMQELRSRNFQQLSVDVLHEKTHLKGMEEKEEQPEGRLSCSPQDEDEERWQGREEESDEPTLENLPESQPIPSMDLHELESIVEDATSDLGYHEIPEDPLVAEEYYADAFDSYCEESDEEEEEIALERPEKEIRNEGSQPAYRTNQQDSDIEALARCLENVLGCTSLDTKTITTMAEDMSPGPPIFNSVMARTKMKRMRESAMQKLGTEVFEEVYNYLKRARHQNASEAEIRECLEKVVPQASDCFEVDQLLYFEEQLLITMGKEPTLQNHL

[3] = target: Receptor-interacting serine/threonine-protein kinase 2 (Homo sapiens) (UniProt O43353); test: Inhibition of human recombinant RIPK2 at 40 nM in presence of ATP by radiometric assay relative to control
[4] = target: Serine/threonine-protein kinase SIK1 (Homo sapiens) (UniProt P57059); test: Inhibition of human recombinant SIK at 40 nM in presence of ATP by radiometric assay relative to control
[5] = target: Serine/threonine-protein kinase MRCK beta (Homo sapiens) (UniProt Q9Y5S2); test: Inhibition of human recombinant MRCKb at 40 nM related to control ULK1
[6] = target: Protein kinase C delta type (Homo sapiens) (UniProt Q05655); test: Inhibition of human recombinant PKCd at 40 nM related to control ULK1
[7] = target: Serine/threonine-protein kinase PLK2 (Homo sapiens) (UniProt Q9NYY3); test: Inhibition of human recombinant PLK2 at 40 nM related to control ULK1
[8] = target: Serine/threonine-protein kinase SBK1 (Homo sapiens) (UniProt Q52WX2); test: Inhibition of human recombinant SBK1 at 40 nM related to control ULK1
[9] = target: Dual specificity tyrosine-phosphorylation-regulated kinase 1B (Homo sapiens) (UniProt Q9Y463); test: Inhibition of human recombinant DYRK1B at 15 nM in presence of ATP by radiometric assay relative to control
[10] = target: Tyrosine-protein kinase Fer (Homo sapiens) (UniProt P16591); test: Inhibition of human recombinant FER at 15 nM in presence of ATP by radiometric assay relative to control
[11] = target: Protein kinase C theta type (Homo sapiens) (UniProt Q04759); test: Inhibition of human recombinant PKCt at 15 nM in presence of ATP by radiometric assay relative to control
[12] = target: Tyrosine-protein kinase Yes (Homo sapiens) (UniProt P07947); test: Inhibition of human recombinant YES at 15 nM in presence of ATP by radiometric assay relative to control
[13] = target: ALK tyrosine kinase receptor (Homo sapiens) (UniProt Q9UM73); test: Inhibition of human recombinant ALK at 15 nM related to control ULK1
[14] = target: Ephrin type-A receptor 2 (Homo sapiens) (UniProt P29317); test: Inhibition of human recombinant EphA2 at 15 nM related to control ULK1
[15] = target: T2, SNF-related serine/threonine-protein kinase (Homo sapiens) (UniProt Q9NRH2); test: Inhibition of human recombinant SNRK at 15 nM related to control ULK1
T2 sequence (whole entry): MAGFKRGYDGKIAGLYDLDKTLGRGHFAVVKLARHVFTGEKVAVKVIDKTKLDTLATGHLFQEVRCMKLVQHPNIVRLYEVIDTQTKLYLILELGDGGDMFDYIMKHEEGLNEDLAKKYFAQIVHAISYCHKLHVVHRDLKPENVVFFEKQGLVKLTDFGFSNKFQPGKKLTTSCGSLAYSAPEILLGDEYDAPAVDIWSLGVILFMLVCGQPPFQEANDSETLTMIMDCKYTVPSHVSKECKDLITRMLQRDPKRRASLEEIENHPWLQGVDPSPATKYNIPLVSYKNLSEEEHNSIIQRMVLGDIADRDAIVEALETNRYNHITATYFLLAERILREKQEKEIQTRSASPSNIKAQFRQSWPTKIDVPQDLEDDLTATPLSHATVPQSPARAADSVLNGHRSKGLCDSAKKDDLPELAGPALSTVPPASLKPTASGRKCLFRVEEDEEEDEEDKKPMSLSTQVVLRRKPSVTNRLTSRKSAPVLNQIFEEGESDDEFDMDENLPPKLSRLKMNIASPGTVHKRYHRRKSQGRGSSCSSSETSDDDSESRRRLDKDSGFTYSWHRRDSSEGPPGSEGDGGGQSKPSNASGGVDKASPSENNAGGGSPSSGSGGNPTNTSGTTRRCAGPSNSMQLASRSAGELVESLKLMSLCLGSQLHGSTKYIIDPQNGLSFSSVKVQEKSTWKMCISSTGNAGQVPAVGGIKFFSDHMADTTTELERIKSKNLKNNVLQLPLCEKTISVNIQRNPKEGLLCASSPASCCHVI

[16] = target: Serine/threonine-protein kinase ATR (Homo sapiens) (UniProt Q13535); test: Inhibition of human recombinant ATR at 500 nM in presence of ATP by radiometric assay relative to control
Summary of the method: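 Panel of 327 recombinant human kinases, each assayed in vitro by radiometric activity assay in duplicate at a single inhibitor concentration per compound, chosen with reference to its ULK1 inhibition. Activity remaining was expressed as percent of vehicle control, and percent inhibition was calculated as 100 minus percent activity remaining.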

[17] = target: DNA-PK/Ku70/Ku85 (Homo sapiens) (UniProt P78527+P12956+P13010); test: Inhibition of human recombinant DNAPK at 500 nM related to control ULK1; format: protein-complex assay
[18] = target: eIF-2-alpha kinase GCN2 (Homo sapiens) (UniProt Q9P2K8); test: Inhibition of human recombinant GCN2 at 500 nM related to control ULK1
Chain of eIF-2-alpha kinase GCN2 (Homo sapiens) (Q9P2K8 whole entry): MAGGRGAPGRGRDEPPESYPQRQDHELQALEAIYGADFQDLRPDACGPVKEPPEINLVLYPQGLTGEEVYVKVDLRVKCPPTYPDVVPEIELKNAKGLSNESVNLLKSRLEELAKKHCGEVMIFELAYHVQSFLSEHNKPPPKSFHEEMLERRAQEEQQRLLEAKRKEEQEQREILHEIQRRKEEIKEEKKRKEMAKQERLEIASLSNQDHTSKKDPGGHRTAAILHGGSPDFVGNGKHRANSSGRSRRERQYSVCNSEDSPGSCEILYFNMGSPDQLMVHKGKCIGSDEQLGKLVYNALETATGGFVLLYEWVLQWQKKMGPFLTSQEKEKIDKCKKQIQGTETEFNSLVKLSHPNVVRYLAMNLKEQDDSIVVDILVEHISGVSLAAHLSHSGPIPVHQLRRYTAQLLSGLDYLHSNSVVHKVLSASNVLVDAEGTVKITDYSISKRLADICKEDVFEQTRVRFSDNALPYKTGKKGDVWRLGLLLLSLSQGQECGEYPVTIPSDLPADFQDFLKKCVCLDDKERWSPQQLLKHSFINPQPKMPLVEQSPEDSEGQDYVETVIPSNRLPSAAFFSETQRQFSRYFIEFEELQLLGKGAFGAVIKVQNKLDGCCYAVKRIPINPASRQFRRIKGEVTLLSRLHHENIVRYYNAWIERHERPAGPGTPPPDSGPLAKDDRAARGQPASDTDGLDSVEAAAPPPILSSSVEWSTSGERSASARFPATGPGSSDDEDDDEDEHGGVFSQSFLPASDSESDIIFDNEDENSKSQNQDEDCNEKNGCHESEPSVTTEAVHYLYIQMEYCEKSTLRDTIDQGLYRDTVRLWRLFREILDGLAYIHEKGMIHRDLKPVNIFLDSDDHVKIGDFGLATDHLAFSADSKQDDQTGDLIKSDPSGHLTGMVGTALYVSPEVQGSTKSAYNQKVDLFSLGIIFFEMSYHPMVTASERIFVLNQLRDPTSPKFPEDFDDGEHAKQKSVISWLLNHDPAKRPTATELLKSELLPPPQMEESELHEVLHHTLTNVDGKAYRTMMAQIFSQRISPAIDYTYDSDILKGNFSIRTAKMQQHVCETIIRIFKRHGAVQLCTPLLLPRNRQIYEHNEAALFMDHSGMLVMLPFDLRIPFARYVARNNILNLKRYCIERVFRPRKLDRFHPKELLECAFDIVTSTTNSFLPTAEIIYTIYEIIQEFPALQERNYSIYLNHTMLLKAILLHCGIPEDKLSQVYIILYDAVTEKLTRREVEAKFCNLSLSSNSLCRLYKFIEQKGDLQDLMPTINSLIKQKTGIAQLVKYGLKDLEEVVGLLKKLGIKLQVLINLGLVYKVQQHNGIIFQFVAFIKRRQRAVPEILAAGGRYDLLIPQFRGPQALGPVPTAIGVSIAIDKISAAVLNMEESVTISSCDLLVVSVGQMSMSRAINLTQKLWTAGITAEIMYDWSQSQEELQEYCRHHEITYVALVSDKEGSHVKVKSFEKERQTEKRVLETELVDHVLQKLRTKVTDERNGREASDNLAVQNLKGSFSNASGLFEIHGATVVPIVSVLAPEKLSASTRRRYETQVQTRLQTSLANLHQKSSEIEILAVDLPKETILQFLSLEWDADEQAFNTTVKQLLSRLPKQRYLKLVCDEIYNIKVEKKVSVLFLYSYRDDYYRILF

Chain of Receptor-interacting serine/threonine-protein kinase 2 (Homo sapiens) (O43353 whole entry): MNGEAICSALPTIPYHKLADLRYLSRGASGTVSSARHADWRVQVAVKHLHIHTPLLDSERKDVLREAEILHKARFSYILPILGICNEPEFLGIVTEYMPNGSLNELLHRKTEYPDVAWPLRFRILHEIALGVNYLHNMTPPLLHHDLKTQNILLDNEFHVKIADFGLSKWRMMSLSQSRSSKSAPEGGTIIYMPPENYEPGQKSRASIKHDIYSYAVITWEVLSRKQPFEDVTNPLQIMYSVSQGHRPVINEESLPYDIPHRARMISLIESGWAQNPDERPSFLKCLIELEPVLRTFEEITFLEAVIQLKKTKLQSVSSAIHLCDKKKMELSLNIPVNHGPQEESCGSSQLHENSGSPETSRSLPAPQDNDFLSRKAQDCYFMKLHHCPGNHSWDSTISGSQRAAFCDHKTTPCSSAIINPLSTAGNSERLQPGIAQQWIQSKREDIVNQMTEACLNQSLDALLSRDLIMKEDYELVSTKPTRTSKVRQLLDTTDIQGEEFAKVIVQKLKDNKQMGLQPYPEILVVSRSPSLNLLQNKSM
Chain of Tyrosine-protein kinase Yes (Homo sapiens) (P07947 2-543 limits assumed): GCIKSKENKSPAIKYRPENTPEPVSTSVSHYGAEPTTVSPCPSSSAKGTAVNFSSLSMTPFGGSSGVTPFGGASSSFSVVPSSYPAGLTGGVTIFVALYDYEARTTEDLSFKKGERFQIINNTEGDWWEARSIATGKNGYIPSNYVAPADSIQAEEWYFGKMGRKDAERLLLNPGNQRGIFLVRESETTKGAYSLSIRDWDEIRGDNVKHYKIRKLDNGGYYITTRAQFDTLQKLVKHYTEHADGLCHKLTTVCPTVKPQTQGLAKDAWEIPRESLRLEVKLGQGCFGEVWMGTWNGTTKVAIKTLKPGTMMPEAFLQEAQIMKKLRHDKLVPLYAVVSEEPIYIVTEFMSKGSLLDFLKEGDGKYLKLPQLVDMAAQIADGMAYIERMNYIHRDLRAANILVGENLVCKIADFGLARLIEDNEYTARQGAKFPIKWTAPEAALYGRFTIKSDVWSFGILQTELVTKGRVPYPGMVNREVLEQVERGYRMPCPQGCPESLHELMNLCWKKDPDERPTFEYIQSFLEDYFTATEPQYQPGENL
Chain of Tyrosine-protein kinase Fer (Homo sapiens) (P16591 whole entry, looked up): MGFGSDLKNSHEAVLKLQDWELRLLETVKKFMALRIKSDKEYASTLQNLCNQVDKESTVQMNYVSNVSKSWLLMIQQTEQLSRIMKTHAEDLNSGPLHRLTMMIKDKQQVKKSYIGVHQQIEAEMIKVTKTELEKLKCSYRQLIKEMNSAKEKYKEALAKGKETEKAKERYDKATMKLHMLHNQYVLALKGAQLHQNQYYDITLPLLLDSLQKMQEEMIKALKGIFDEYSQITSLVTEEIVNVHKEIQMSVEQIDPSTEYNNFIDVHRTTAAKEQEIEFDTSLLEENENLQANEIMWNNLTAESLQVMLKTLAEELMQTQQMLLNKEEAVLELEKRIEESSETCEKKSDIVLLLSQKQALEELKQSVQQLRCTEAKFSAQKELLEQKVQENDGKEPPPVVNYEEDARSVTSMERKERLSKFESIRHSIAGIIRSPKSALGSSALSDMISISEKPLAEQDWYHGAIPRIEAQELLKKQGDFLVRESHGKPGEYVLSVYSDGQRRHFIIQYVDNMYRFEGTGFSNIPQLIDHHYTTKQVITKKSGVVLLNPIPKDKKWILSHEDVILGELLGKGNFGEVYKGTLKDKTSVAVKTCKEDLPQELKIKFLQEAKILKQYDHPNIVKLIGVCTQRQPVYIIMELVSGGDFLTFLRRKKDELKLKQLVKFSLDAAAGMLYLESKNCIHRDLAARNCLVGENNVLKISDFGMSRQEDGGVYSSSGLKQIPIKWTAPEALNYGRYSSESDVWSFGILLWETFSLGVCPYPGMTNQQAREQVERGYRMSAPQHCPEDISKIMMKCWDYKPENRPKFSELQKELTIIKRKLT
Chain of Serine/threonine-protein kinase PLK2 (Homo sapiens) (Q9NYY3 whole entry, looked up): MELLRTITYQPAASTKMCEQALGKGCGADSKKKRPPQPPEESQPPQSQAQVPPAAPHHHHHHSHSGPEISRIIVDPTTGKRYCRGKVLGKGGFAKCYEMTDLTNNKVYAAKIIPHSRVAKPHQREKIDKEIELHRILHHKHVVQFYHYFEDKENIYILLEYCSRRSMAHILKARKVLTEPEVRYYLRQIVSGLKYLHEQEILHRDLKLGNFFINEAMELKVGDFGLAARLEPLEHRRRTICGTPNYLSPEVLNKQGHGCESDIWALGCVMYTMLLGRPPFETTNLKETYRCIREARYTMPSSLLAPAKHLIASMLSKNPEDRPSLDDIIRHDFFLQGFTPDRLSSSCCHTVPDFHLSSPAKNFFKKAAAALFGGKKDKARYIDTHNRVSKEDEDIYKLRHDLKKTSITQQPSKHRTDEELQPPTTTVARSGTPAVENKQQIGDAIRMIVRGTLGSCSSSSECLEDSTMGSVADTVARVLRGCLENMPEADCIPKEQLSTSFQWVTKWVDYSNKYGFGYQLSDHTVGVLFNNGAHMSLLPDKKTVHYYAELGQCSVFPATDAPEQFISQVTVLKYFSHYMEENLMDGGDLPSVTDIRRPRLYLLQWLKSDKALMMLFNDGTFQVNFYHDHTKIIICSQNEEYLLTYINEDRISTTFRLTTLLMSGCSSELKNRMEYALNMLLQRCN
Chain of Dual specificity tyrosine-phosphorylation-regulated kinase 1B (Homo sapiens) (Q9Y463 whole entry, looked up): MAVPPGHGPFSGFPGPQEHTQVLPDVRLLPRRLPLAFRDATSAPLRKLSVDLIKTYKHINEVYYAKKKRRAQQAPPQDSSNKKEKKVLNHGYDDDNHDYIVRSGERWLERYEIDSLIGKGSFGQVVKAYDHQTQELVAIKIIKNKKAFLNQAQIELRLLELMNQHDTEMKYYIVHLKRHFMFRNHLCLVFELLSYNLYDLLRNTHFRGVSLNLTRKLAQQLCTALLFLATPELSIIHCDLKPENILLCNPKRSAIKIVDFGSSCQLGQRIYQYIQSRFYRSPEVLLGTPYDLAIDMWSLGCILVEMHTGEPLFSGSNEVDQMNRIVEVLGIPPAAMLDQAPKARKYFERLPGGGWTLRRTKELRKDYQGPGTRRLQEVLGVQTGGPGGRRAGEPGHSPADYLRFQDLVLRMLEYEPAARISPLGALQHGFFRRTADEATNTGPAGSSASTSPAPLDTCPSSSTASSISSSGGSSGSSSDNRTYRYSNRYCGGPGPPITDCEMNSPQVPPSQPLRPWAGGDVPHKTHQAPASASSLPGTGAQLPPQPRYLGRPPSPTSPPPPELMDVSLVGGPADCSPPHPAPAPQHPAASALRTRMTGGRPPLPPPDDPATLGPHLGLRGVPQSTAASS

## O=C(N[C@@H](C1CC1)C(F)(F)F)c1cc(-c2cnn3cc(-c4ccc(F)cc4)cnc23)cs1
[1]
  IC50: 22 nM
[2]
  inhibition: 8%
[3]
  inhibition: 30%
[4]
  inhibition: 20%
[5]
  fold change (FC): 0.07
[6]
  fold change (FC): 0.04
[7]
  fold change (FC): 0.04
[8]
  fold change (FC): 0

## CC(C)[C@H](NC(=O)c1cc(-c2cnn3cc(-c4ccc(OCCN5CCCCC5)cc4)cnc23)cs1)C(F)(F)F
[9]
  inhibition: 65%
[10]
  inhibition: 0%
[11]
  inhibition: 0%
[12]
  inhibition: 76%
[13]
  fold change (FC): 0
[14]
  fold change (FC): 0
[15]
  fold change (FC): 0.09

## CNC(=O)c1ccccc1Oc1nc(Nc2cc(OC)c(OC)c(OC)c2)ncc1Br
[16]
  inhibition: 0%
[17]
  fold change (FC): 0.16
[18]
  fold change (FC): 0.03
